ChEMBL document CHEMBL2169837 (J Med Chem, 2012)
Converted amounts (≈) assume the structure as drawn. The source made the active and inactive calls. The calls are words filed in the database; no cut-off is given here.

Assays:
Homo sapiens = species on record: Homo sapiens; assay: Selectivity ratio of Ki for human oxytocin receptor to Ki for human vasopressin V2 receptor
Oxytocin receptor [1] = biological target: T1, Oxytocin receptor (Homo sapiens, UniProt P30559); assay: Displacement of [3H]-AVP from human oxytocin receptor expressed in CHO cells after 30 mins; assay type: cell-based
T1 sequence (P30559 whole entry): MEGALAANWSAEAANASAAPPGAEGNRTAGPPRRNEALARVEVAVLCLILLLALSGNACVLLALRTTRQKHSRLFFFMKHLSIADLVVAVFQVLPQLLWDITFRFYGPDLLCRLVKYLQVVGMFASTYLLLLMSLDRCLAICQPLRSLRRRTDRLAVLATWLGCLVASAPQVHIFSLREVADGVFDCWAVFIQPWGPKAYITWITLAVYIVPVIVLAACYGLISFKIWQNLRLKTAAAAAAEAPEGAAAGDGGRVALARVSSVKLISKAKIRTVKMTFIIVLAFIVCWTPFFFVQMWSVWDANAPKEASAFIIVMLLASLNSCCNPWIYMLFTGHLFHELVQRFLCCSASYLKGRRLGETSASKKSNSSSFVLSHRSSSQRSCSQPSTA

[2] = biological target: T2, Vasopressin V1b receptor (Homo sapiens) (UniProt P47901); assay: Displacement of [3H]-AVP from human vasopressin V1b receptor expressed in CHO cells at 10 uM after 30 mins; assay type: cell-based
T2 sequence (whole entry): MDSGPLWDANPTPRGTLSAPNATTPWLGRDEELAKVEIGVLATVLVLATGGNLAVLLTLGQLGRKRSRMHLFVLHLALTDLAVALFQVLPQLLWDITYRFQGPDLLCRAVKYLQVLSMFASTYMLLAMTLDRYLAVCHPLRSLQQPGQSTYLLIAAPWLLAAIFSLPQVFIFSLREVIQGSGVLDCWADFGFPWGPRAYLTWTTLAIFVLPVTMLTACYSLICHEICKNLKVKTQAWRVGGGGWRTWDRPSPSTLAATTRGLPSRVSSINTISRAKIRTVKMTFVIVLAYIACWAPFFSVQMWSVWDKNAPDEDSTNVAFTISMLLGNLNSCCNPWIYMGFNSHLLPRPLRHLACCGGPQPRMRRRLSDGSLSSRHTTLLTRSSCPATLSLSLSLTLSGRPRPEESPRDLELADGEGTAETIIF
Procedure, shortened: (§1)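 Human OTR, V1aR or V1bR membranes from CHO cells, [3H]-AVP displacement with compound at a single 10 μM concentration, 30 min at 30 °C in Tris-HCl pH 7.4/MgCl2/BSA buffer.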

Vasopressin V1b receptor = biological target: T3, Vasopressin V1b receptor (Homo sapiens, UniProt P47901); assay: Displacement of [3H]-AVP from human vasopressin V1b receptor expressed in CHO cells after 30 mins; assay type: cell-based
T3 sequence (P47901 whole entry): T2 sequence (whole entry)

Vasopressin V1a receptor [3] = biological target: T4, Vasopressin V1a receptor (Homo sapiens, UniProt P37288); assay: Displacement of [3H]-AVP from human vasopressin V1a receptor expressed in CHO cells at 10 uM after 30 mins; assay type: cell-based; procedure, shortened: as §1
Target sequence in this assay (P37288 whole entry, looked up): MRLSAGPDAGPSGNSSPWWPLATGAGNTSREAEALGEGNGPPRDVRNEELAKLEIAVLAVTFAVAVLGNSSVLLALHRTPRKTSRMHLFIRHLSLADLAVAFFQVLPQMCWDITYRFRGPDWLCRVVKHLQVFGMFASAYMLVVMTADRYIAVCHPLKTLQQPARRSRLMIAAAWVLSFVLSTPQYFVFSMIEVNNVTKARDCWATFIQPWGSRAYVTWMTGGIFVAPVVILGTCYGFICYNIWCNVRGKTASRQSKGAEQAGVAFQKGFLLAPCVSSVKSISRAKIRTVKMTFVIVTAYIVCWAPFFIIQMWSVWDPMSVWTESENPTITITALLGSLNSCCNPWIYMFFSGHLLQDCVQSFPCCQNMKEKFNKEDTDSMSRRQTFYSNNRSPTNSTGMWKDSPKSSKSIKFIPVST

Vasopressin V1a receptor [4] = biological target: T4, Vasopressin V1a receptor; assay: Displacement of [3H]-AVP from human vasopressin V1a receptor expressed in CHO cells after 30 mins; assay type: cell-based
Target sequence in this assay (P37288 whole entry): as the sequence (P37288 whole entry, looked up) above

Vasopressin V2 receptor [5] = biological target: T5, Vasopressin V2 receptor (Homo sapiens, UniProt P30518); assay: Binding affinity to SNAP-tagged vasopressin V2 receptor expressed in HEK293 cells after 1 hr by TR-FRET assay; assay type: cell-based
Procedure, shortened: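 HEK 293T cells electroporated with SNAP-tag–V2R and grown 48 h. Receptor labeled 1 h at 37 °C with SNAP-Lumi4-Tb (100 nM) or SNAP-RED (300 nM), then washed. Rising fluorescent-ligand concentrations added and incubated overnight at 4 °C. TR-FRET read with excitation 340 nm, emission 620/665 nm. Nonspecific binding taken with 10 μM unlabeled ligand. Kd from saturation, three experiments in triplicate.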

Vasopressin V2 receptor [6] = biological target: T5, Vasopressin V2 receptor; assay: Antagonist activity at human vasopressin V2 receptor expressed in CHO cells assessed as inhibition of AVP-induced cAMP accumulation after 30 mins by TR-FRET based HTRF assay; assay type: functional, cell-based
Procedure, shortened: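 CHO cells stably expressing human V2R, 5 × 10^3 per well on polyornithine, used 24 h after seeding. Incubated 30 min at 37 °C with compound (10−12 to 10−5 M) plus phosphodiesterase inhibitor RO 201724 0.1 mM. Antagonist mode run with 1 nM AVP. Cells lysed and cAMP read by HTRF (TR-FRET). Kact/Kinact from three independent experiments in triplicate, mean ± SEM.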

Vasopressin V2 receptor [7] = biological target: T5, Vasopressin V2 receptor; assay: Agonist activity at human vasopressin V2 receptor expressed in CHO cells assessed as cAMP accumulation after 30 mins by TR-FRET based HTRF assay; assay type: functional, cell-based
Procedure, shortened: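 CHO cells stably expressing human V2R, 5 × 10^3 per well on polyornithine, used 24 h after seeding. Cells lysed and cAMP read by HTRF (TR-FRET). Kact/Kinact from three independent experiments in triplicate, mean ± SEM.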

Vasopressin V2 receptor [8] = biological target: T5, Vasopressin V2 receptor; assay: Displacement of [3H]-AVP from human vasopressin V2 receptor expressed in CHO cells after 30 mins; assay type: cell-based
[9] = Solubility of the compound in HEPES buffer at pH 7.4 after 24 hrs; assay type: physicochemical
Procedure, shortened: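 Solubility measured in pH 7.4 HEPES buffer after 24 h incubation at 22 °C.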

Oxytocin receptor [10] = biological target: T1, Oxytocin receptor; assay: Binding affinity to oxytocin receptor
Procedure, shortened: (§2)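 Membranes (5 μg protein) from CHO cells stably expressing human V2R, V1aR, V1bR or OTR. Incubated 30 min at 30 °C in 50 mM Tris-HCl pH 7.4, 5 mM MgCl2, 1 mg/mL BSA with [3H]-AVP (1−2 nM) and competitor from 100 pM to 100 μM. Nonspecific binding with 10 μM AVP. GF/C filtration; Ki by nonlinear least-squares regression. Triplicate, at least three membrane batches.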

Vasopressin V1a receptor [11] = biological target: T4, Vasopressin V1a receptor; assay: Binding affinity to vasopressin V1a receptor; procedure, shortened: as §2
Target sequence in this assay (P37288 whole entry): as the sequence (P37288 whole entry, looked up) above

[12] = biological target: T6, Oxytocin receptor (Homo sapiens) (UniProt P30559); assay: Displacement of [3H]-AVP from human oxytocin receptor expressed in CHO cells at 10 uM after 30 mins; assay type: cell-based; procedure, shortened: as §1
T6 sequence (whole entry): T1 sequence (P30559 whole entry)

[13] = biological target: T7, Muscarinic acetylcholine receptor M1 (Homo sapiens, UniProt P11229); assay: Binding affinity to human muscarinic M1 receptor
T7 sequence (P11229 whole entry): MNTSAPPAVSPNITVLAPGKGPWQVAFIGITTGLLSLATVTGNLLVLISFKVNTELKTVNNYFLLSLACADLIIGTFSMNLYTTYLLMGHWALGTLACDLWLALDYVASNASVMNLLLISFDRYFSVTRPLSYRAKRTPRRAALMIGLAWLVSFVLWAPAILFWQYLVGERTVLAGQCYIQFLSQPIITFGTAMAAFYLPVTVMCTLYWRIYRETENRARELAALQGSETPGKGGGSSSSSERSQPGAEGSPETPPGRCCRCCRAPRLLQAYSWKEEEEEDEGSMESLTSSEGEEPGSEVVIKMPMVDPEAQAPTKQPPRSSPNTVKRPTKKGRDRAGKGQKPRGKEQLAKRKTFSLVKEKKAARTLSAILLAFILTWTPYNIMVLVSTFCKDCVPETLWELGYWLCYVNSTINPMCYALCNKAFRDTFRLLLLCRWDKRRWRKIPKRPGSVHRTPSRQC

T5 sequence (P30518 whole entry): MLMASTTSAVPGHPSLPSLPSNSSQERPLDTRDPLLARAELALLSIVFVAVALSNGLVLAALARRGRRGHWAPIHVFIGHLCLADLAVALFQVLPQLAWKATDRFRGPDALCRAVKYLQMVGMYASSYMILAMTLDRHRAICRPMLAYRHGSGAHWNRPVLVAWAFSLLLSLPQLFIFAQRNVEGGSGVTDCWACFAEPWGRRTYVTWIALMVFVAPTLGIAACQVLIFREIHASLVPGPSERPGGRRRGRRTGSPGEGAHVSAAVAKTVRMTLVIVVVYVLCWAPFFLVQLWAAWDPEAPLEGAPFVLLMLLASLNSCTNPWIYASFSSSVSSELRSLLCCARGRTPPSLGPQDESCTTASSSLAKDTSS

SMILES	Ratio Ki (Homo sapiens)	Ki (Oxytocin receptor [1]) [nM]	inhibition [2] [%]	Ki (Vasopressin V1b receptor) [nM]	inhibition (Vasopressin V1a receptor [3]) [%]	Ki (Vasopressin V1a receptor [4]) [nM]	Kd (Vasopressin V2 receptor [5]) [nM]	Kb (Vasopressin V2 receptor [6]) [nM]	inhibition (Vasopressin V2 receptor [6])	Activity (Vasopressin V2 receptor [7])	Ki (Vasopressin V2 receptor [8]) [nM]	solubility at 24 h [9] [µM]	Ki (Oxytocin receptor [10]) [nM]	Ki (Vasopressin V1a receptor [11]) [nM]	inhibition [12] [%]	Ki [13] [nM]
O=C(CCC(=O)NC1CCCN(C(=O)c2ccc(NC(=O)c3ccccc3-c3ccccc3)cc2)c2ccccc21)NCc1cn(CCOCCOCCOCCNC(=S)Nc2ccc(-c3c4ccc(=O)cc-4oc4cc(O)ccc34)c(C(=O)O)c2)nn1 (stereo unspecified)	25	665	< 50	> 10000	< 50	> 10000	11.1	0.78	Dose-dependent effect	inactive	26.1	–	–	–	–	–
CCN(CC)c1ccc2c(-c3ccc(S(=O)(=O)NC4CCCN(C(=O)c5ccc(NC(=O)c6ccccc6-c6ccccc6)cc5)c5ccccc54)cc3S(=O)(=O)[O-])c3ccc(=[N+](CC)CC)cc-3oc2c1 (stereo unspecified)	–	–	–	–	–	–	–	3.8	Dose-dependent effect	inactive	25.3	2.1 (≈ 2.1 µg/mL)	–	–	–	–
Cc1ccccc1C(=O)Nc1ccc(C(=O)N2CCCC(N(C)C)c3ccccc32)cc1 (stereo unspecified) [MOZAVAPTAN]	–	–	–	–	–	–	–	–	Dose-dependent effect	inactive	–	–	660	195	–	–
CCN(CC)c1ccc2c(-c3ccc(S(=O)(=O)N4CCN(CCC(=O)NC5CCCN(C(=O)c6ccc(NC(=O)c7ccccc7-c7ccccc7)cc6)c6ccccc65)CC4)cc3S(=O)(=O)[O-])c3ccc(=[N+](CC)CC)cc-3oc2c1 (stereo unspecified)	–	–	–	–	–	–	–	2.03	Dose-dependent effect	inactive	12.7	3.7 (≈ 4.23 µg/mL)	–	–	–	–
CCN(CC)c1ccc2c(-c3ccc(S(=O)(=O)NCCCCC(=O)NC4CCCN(C(=O)c5ccc(NC(=O)c6ccccc6-c6ccccc6)cc5)c5ccccc54)cc3S(=O)(=O)[O-])c3ccc(=[N+](CC)CC)cc-3oc2c1 (stereo unspecified)	–	–	–	–	–	–	–	0.66	Dose-dependent effect	inactive	7.6	3.1 (≈ 3.41 µg/mL)	–	–	–	–
CCN(CC)c1ccc2c(-c3ccc(S(=O)(=O)[O-])cc3S(=O)(=O)NCCOCCOCCOCCn3cc(CNC(=O)CCC(=O)NC4CCCN(C(=O)c5ccc(NC(=O)c6ccccc6-c6ccccc6)cc5)c5ccccc54)nn3)c3ccc(=[N+](CC)CC)cc-3oc2c1 (stereo unspecified)	–	> 10000	< 50	> 10000	< 50	> 10000	–	2.12	Dose-dependent effect	inactive	14.1	–	–	–	< 50	–
O=C(CCC1=[N+]2C(C=C1)Cc1ccc(-c3cccs3)n1[B-]2(F)F)NCCN1CCN(CC(=O)N2c3ccccc3C(=O)Nc3cccnc32)CC1 (stereo unspecified)	–	–	–	–	–	–	–	–	–	–	–	–	–	–	–	> 1000
CCN(CC)c1ccc2c(-c3ccc(S(=O)(=O)NCCOCCOCCOCCn4cc(CNC(=O)CCC(=O)NC5CCCN(C(=O)c6ccc(NC(=O)c7ccccc7-c7ccccc7)cc6)c6ccccc65)nn4)cc3S(=O)(=O)[O-])c3ccc(=[N+](CC)CC)cc-3oc2c1 (stereo unspecified)	–	> 10000	< 50	> 10000	< 50	> 10000	–	1.96	Dose-dependent effect	inactive	4	2.1 (≈ 2.85 µg/mL)	–	–	< 50	–
CCN(CC)c1ccc2c(-c3ccc(S(=O)(=O)NCCOCCOCCOCCn4cc(CNC(=O)CCC(=O)NC5CCCN(C(=O)c6ccc(NC(=O)c7ccccc7C)cc6)c6ccccc65)nn4)cc3S(=O)(=O)[O-])c3ccc(=[N+](CC)CC)cc-3oc2c1 (stereo unspecified)	–	495	< 50	> 10000	< 50	> 10000	–	16.7	Dose-dependent effect	inactive	54.3	3.4 (≈ 4.4 µg/mL)	–	–	–	–
O=C(CCC1=[N+]2C(C=C1)Cc1ccc(-c3cccs3)n1[B-]2(F)F)NCCCCCCN1CCN(CC(=O)N2c3ccccc3C(=O)Nc3cccnc32)CC1 (stereo unspecified)	–	–	–	–	–	–	–	–	–	–	–	–	–	–	–	8.8
CCN(CC)c1ccc2c(-c3ccc(S(=O)(=O)[O-])cc3S(=O)(=O)NCCOCCOCCOCCn3cc(CNC(=O)CCC(=O)NC4CCCN(C(=O)c5ccc(NC(=O)c6ccccc6C)cc5)c5ccccc54)nn3)c3ccc(=[N+](CC)CC)cc-3oc2c1 (stereo unspecified)	–	307	< 50	> 10000	< 50	> 10000	–	164	Dose-dependent effect	inactive	188	–	–	–	–	–
CCN(CC)c1ccc2c(-c3ccc(S(=O)(=O)NCCOCCOCCOCCC(=O)NC4CCCN(C(=O)c5ccc(NC(=O)c6ccccc6-c6ccccc6)cc5)c5ccccc54)cc3S(=O)(=O)[O-])c3ccc(=[N+](CC)CC)cc-3oc2c1 (stereo unspecified)	–	–	–	–	–	–	–	8.91	Dose-dependent effect	inactive	16.8	6.2 (≈ 7.47 µg/mL)	–	–	–	–
CCN1/C(=C/C=C/C=C/C2=[N+](CC)c3ccc(S(=O)(=O)[O-])cc3C2(C)C)C(C)(CCCC(=O)NCCOCCOCCOCCn2cc(CNC(=O)CCC(=O)NC3CCCN(C(=O)c4ccc(NC(=O)c5ccccc5-c5ccccc5)cc4)c4ccccc43)nn2)c2cc(S(=O)(=O)O)ccc21 (stereo unspecified)	–	808	< 50	> 10000	–	1750	2.33	0.1	Dose-dependent effect	inactive	9.02	–	–	–	–	–
CCN1/C(=C/C=C/C=C/C2=[N+](CC)c3ccc(S(=O)(=O)[O-])cc3C2(C)C)C(C)(CCCC(=O)NCCOCCOCCOCCOCCOCCOCCn2cc(CNC(=O)CCC(=O)NC3CCCN(C(=O)c4ccc(NC(=O)c5ccccc5-c5ccccc5)cc4)c4ccccc43)nn2)c2cc(S(=O)(=O)O)ccc21 (stereo unspecified)	–	–	–	–	–	–	2.53	0.54	Dose-dependent effect	inactive	14.2	–	–	–	–	–
